Bioassay records (PubChem)
Exocytosis inh – lytic granule exocytosis inhibition; TALL-104 LAMP-1 surface exposure, flow cytometry; cells stimulated with thapsigargin and PMA; inhibition, % at 10 µM; actives 0.66% (n = 360,000); AID 651702;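 active = inhibition above about 55%, limit read from the data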
Arrestin-AP2 inh – human beta-arrestin and AP2 interaction inhibition; FITC-arrestin peptide / GST-AP2 beads, flow cytometry; AP2 beta2 appendage carries R879A mutation; actives 0.31% (n = 340,000); inhibition, % at 10 µM; AID 504490;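 active = inhibition above a set limit, near 3 SD of compounds lacking own fluorescence, cut at about 54% in these data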;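 note: plate controls were DMSO wells for no effect and 5 µM unlabelled arrestin peptide for full effect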
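system = GST-tagged AP2 beta2-adaptin appendage (R879A) on 4 µm glutathione beads | reagent = FITC-labelled arrestin peptide probe, 50 nM final | schedule = compound with beads 12 min RT, then probe 1 h RT | signal = HyperCyt-sampled flow cytometry, FL1 channel, ex 488/em 535 nm | read-out = percent response from loss of bead-bound FITC fluorescence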
ABCB6 inh MLPCN – human ABCB6 transporter inhibition | Q9NP58 | K562-ABCB6 porphyrin accumulation, flow cytometry, 1 h; stronger effect = lower value | fluorescence ratio to DMSO, % at 10 µM | actives 0.19% (n = 360,000) | AID 602162;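 active = fluorescence ratio to DMSO below 75%, the collection mean minus 3 SD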;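 note: signal is porphyrin accumulated inside mitochondria; 100% equals median channel fluorescence of DMSO control wells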
ATG4B inh – blocks human ATG4B protease cleavage of LC3 substrate; Q9Y4P1; inhibition, % at 8.33 µM; actives 0.51% (n = 340,000); ATG4B cleavage of LC3-PLA2, NBD-HPC fluorescence, 1 h; in the data active = inhibition above about 40%
Target sequence (Q9Y4P1 whole entry, looked up): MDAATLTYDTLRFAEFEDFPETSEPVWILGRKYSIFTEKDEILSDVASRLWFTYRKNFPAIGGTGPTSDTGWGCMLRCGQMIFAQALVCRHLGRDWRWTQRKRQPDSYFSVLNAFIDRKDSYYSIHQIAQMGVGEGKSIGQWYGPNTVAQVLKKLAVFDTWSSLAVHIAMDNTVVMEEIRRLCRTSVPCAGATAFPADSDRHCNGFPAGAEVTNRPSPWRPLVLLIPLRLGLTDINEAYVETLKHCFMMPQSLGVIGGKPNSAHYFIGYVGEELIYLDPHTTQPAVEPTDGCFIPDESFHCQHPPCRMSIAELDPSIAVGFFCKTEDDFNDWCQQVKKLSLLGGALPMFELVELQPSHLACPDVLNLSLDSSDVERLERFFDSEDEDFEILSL
Myeloid diff MLP – promotes myeloid progenitor differentiation | ER-HoxA9 myeloid progenitors, lysozyme-GFP differentiation, flow cytometry | calls only at 10 µM | actives 1% (n = 360,000) | AID 624256;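 active = normalized GFP-positive differentiation at or above the plate's own cutoff, the solvent-only control mean plus 3 SD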;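 note: cells exposed to compound for four days before flow analysis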
CendR NRP1 mod – alters CendR peptide binding to human NRP-1 | inhibition, % at 25 µM | AID 602438 | O14786 | FAM-RPARPAR peptide binding to NRP-1, fluorescence polarization | actives 0.85% (n = 360,000);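 active = inhibition or corrected inhibition above about 18%, plus a signal ratio from 0.5 to 1.5, limit read from the data, passing the limit was not always enough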
An asterisk follows results filed as active. An excerpt weighted towards active compounds, which were near 3.3% of everything screened.

For C=CCSc1nc(N)c(C#N)c(-c2ccc(C)cc2)c1C#N the results were Exocytosis inh 4, Arrestin-AP2 inh 14, ABCB6 inh MLPCN 100, ATG4B inh -12, Myeloid diff MLP active and CendR NRP1 mod -2.
`CCCCCOc1ccc(Br)cc1CSC(=N)N` gave Exocytosis inh 47, Arrestin-AP2 inh 17, ABCB6 inh MLPCN 98, ATG4B inh 16, Myeloid diff MLP inconclusive and CendR NRP1 mod 35*.
O=S1(=O)c2ccccc2OC(COCc2ccccc2)CN1Cc1ccccc1 (centres undefined) was read as Exocytosis inh 1, Arrestin-AP2 inh 10, ABCB6 inh MLPCN 99, ATG4B inh -3, Myeloid diff MLP inactive and CendR NRP1 mod -8.
CCN(CC)CCNC(=O)c1ccc(CS(=O)(=O)c2ccc(Br)cc2)o1 was read as Exocytosis inh -3, Arrestin-AP2 inh 4, ABCB6 inh MLPCN 102, ATG4B inh 5, Myeloid diff MLP inactive and CendR NRP1 mod -6.
`COC(=O)c1ccc([C@@H]2C[C@H]3CN(Cc4cccnc4)C(=O)[C@]34CCCN24)cc1` gave Exocytosis inh -5, Arrestin-AP2 inh -9, ABCB6 inh MLPCN 93, ATG4B inh 8, Myeloid diff MLP inactive and CendR NRP1 mod -4.
Screening Cc1cc(O)cc(O)c1-c1onc(C(F)(F)F)c1-c1cscn1 returned Exocytosis inh 2, Arrestin-AP2 inh 1, ABCB6 inh MLPCN 102, ATG4B inh -10, Myeloid diff MLP inactive and CendR NRP1 mod 11.
`CN(C)c1nc(SCC(=O)Nc2ccc(Cl)c(Cl)c2)nc(N2CCOCC2)n1` gave Exocytosis inh 74*, Arrestin-AP2 inh 2, ABCB6 inh MLPCN 97, ATG4B inh 1, Myeloid diff MLP inactive and CendR NRP1 mod 4.
For CN(Cc1cnccn1)Cc1nc(Cc2cccc(F)c2)no1 the results were Exocytosis inh -2, Arrestin-AP2 inh 3, ABCB6 inh MLPCN 98, ATG4B inh -12, Myeloid diff MLP inactive and CendR NRP1 mod 14.
`Cc1ccc(OCC(=O)NNC(=O)c2ccco2)c(C)c1` gave Exocytosis inh 6, Arrestin-AP2 inh 29, ABCB6 inh MLPCN 101, ATG4B inh 0, Myeloid diff MLP inactive and CendR NRP1 mod 4.
For CCN(Cc1ccccc1)C(=O)c1cccc(S(=O)(=O)N2CCN(c3ccccc3)CC2)c1 the results were Exocytosis inh -4, Arrestin-AP2 inh 14, ABCB6 inh MLPCN 98, ATG4B inh 5, Myeloid diff MLP active and CendR NRP1 mod -2.
Screening Cc1ccc(-c2ccc(/C=C3\SC(N4CCOCC4)=NC3=O)o2)cc1 returned Exocytosis inh 60*, Arrestin-AP2 inh -2, ABCB6 inh MLPCN 110, ATG4B inh -16, Myeloid diff MLP inconclusive and CendR NRP1 mod -40.
O=C1NC(=S)NC1Cc1ccc(O)cc1 (centres undefined) was read as Exocytosis inh 2, Arrestin-AP2 inh 1, ABCB6 inh MLPCN 104, ATG4B inh -2, Myeloid diff MLP inactive and CendR NRP1 mod -6.
For O=S(=O)(CCN1CCOCC1)c1ccc(OC(F)(F)F)cc1 the results were Exocytosis inh 2, Arrestin-AP2 inh -11, ABCB6 inh MLPCN 94, ATG4B inh -5, Myeloid diff MLP inactive and CendR NRP1 mod -11.
Screening Cc1ccc(C(=O)CN(CCC(=O)O)C(=O)c2ccncc2)cc1 returned Exocytosis inh -4, Arrestin-AP2 inh 4, ABCB6 inh MLPCN 96, ATG4B inh -13, Myeloid diff MLP inactive and CendR NRP1 mod 22*.
CCCCNC(=O)c1c(CSc2ccc(Cl)cc2)noc1C(=O)NCCC was read as Exocytosis inh -4, Arrestin-AP2 inh 5, ABCB6 inh MLPCN 98, ATG4B inh 2, Myeloid diff MLP inactive and CendR NRP1 mod 31*.
